# According to article PMC4383680 (Nature, 2015):
# “Also recorded” adds a separate entry of the source. No end group written: not given here.
# How the values were obtained:
# PVN MC4R neurons [1] = experiment: Current clamp membrane potential of PVN MC4R neurons, hypothalamic slices; assay type: cell-based, mouse; settings: for amplitude of α-MSH depolarization at higher concentration of salt: BaCl2 >1 mM, CsCl >2.5 mM; for effect of BaCl2 or CsCl on α-MSH induced depolarization: external, various concentrations
# Method in brief: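 MC4R-GFP mouse hypothalamic slices, 200 μm, cut at 44–49° to horizontal in near-freezing oxygenated aCSF and kept in oxygenated ACSF at 31 °C. α-MSH (250 nM) bath-applied. Continuous current clamp with membrane potential held at −55 to −60 mV to prevent spontaneous firing. Potential averaged over 3 min before peptide versus a 3 min window 7–11 min after. Zero-ATP internal at pH 7.2, 298 mosmol/kg.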
# [2] = tested on: μ-opioid receptor in PVN MC4R neurons; experiment: μ-opioid; assay type: cell-based, mouse; settings: DAMGO 10 μM; for effect on DAMGO response: GTPγS 1.5 mM or gallein 25 μM
# Method in brief: (§1)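 Mouse hypothalamic slices, 200 μm, cut at 44–49° from horizontal in oxygenated near-freezing aCSF and transferred to oxygenated ACSF at 31 °C. PVN neurons recorded in whole cell mode. Cells accepted only with holding current ≤30 pA at −70 mV, large rebound spikes, ability to fire, and no blebbing or visible nucleus.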
# [3] = biological target: MC4R + Kir7.1 (M125R) in HEK293 cells (Homo sapiens, UniProt P32245); assay type: cell-based
# Chain of MC4R + Kir7.1 (M125R) in HEK293 cells (P32245 whole entry, stated change not applied): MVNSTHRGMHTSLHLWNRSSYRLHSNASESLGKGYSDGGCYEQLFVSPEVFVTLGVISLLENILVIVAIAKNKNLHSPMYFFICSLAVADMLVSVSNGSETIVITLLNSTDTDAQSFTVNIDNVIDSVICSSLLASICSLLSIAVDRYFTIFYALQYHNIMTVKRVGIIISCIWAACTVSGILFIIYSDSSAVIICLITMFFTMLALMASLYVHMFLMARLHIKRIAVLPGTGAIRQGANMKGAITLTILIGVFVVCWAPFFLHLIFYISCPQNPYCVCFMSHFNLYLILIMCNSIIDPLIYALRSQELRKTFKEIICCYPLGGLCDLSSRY
# MC4R [4] = biological target: T1, MC4R (Homo sapiens, UniProt P32245); experiment: Intracellular cAMP / MC4R coupling to Gαs; assay type: cell-based; settings: Fig. 4a
# T1 sequence (P32245 whole entry): as the sequence (P32245 whole entry, stated change not applied) above
# [5] = tested on: inward rectifying K+ (Kir) channels; settings: at concentrations that block other Kir channels; ref [12]; cited from earlier work
# PVN MC4R neurons [6] = experiment: Firing frequency of PVN MC4R neurons; assay type: cell-based, mouse
# Method in brief: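 Slices from MC4R-GFP mice, 200 μm, cut at 44–49°, held in oxygenated ACSF at 31 °C. AgRP applied to the bath. Cells held around −50 mV so they fire spontaneously. Firing frequency counted for 3 min before peptide and for 3 min at 7–11 min after, then compared.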
# PVN MC4R neurons [7] = experiment: Voltage clamp; assay type: cell-based, mouse
# MC4R [8] = biological target: T1, MC4R; experiment: β-arrestin recruitment; assay type: cell-based; settings: increasing concentrations, PathHunter, 90 min, 37 °C
# MC4R - Gαi = experiment: Coupling of MC4R to Gαi; assay type: cell-based; settings: Extended Data Fig. 6a–c
# [9] = biological target: 3HA-MC4R (melanocortin-4 receptor) (human) (UniProt P32245)
# Chain of 3HA-MC4R (melanocortin-4 receptor) (human) (P32245 whole entry): as the sequence (P32245 whole entry, stated change not applied) above
# [10] = tested on: D1 dopamine receptor in PVN neurons; experiment: D1 receptor mediated depolarization of PVN neurons; assay type: cell-based, mouse; settings: 5 μM SKF83822
# Method in brief: as §1
molecule,measurement,setting,value
"CCCCCCCC(=O)OC[C@H](COP(=O)(O)O[C@@H]1[C@H](O)[C@H](O)[C@@H](OP(=O)(O)O)[C@H](OP(=O)(O)O)[C@H]1O)OC(=O)CCCCCCC [PI(4,5)P2 diC8]",effect on α-MSH induced depolarization,"PVN MC4R neurons [1]; 100 μM PI(4,5)P2 diC8 in zero ATP internal solution",significantly increased the amplitude of the α-MSH induced depolarization; also recorded: potentiated the α-MSH-induced response
Nc1nc2c(ncn2[C@@H]2O[C@H](COP(=O)(O)OP(=O)(O)OP(O)(O)=S)[C@@H](O)[C@H]2O)c(=O)[nH]1 [GTPγS],effect on α-MSH induced firing or depolarization,"PVN MC4R neurons [1]; GTPγS 1.5 mM, whole cell",ineffective in blocking neuronal firing or depolarization; also recorded: fails to block the depolarization induced by α-MSH
same,effect on DAMGO response,[2],does block the hyperpolarization induced by μ-opioid agonist
"miniAgRP: AgRP analogue, AgRP87-120 (87-122); synthesized, purified and folded by authors (CVRLHESCLGQQVPCCDPCATCYCRFFNAFCYCR; ends and bridges not checked; also: folded, disulfide pairing not given here; UniProt O00253 87-120, looked up, fragment)",coupling of MC4R to Kir7.1,[3]; Fig. 4b,lost its ability to couple MC4R to Kir7.1
same,potency in inhibition of MC4R coupling to Gαs,MC4R [4],"retains normal affinity for MC4R, and potency in inhibition of MC4R coupling to Gαs"
[Ba+2].[Cl-].[Cl-] [BaCl2],amplitude of α-MSH depolarization at higher concentration of salt,PVN MC4R neurons [1],increased amplitude
same,effect of BaCl2 or CsCl on α-MSH induced depolarization,PVN MC4R neurons [1]; current clamp,not blocked in higher concentrations; also recorded: persisted
same,sensitivity of Kir7.1 to external salt,[5],resistant
"CSCC[C@@H]1NC(=O)[C@H](C)NC(=O)[C@H]([C@@H](C)O)NC(=O)CNC(=O)[C@H](CC(C)C)NC(=O)[C@H](CCCCN)NC(=O)[C@H](CCCNC(=N)N)NC(=O)[C@@H]2CSSC[C@@H]3NC(=O)[C@@H]4CCCN4C(=O)[C@H](C(C)C)NC(=O)[C@H](CCC(N)=O)NC(=O)[C@H](CCC(N)=O)NC(=O)CNC(=O)[C@H](CC(C)C)NC(=O)[C@@H]4CSSC[C@H](NC(=O)[C@H]([C@@H](C)O)NC(=O)[C@H](C)NC(=O)[C@H](CSSC[C@@H](C(=O)N[C@@H](CO)C(=O)N[C@@H](CCCNC(=N)N)C(=O)N[C@H](C(=O)O)[C@@H](C)O)NC(=O)[C@@H]5CCCN5C(=O)[C@H](CC(N)=O)NC1=O)NC(=O)[C@@H]1CCCN1C(=O)[C@H](CC(=O)O)NC(=O)[C@H](CSSC[C@H](NC(=O)[C@H](CCCNC(=N)N)NC(=O)[C@H](CCCNC(=N)N)NC(=O)[C@H](CO)NC(=O)[C@@H](N)CO)C(=O)N[C@@H](C(C)C)C(=O)N[C@@H](CCCNC(=N)N)C(=O)N[C@@H](CC(C)C)C(=O)N[C@@H](Cc1c[nH]cn1)C(=O)N[C@@H](CCC(=O)O)C(=O)N[C@@H](CO)C(=O)N4)NC3=O)C(=O)N[C@@H](Cc1ccc(O)cc1)C(=O)N[C@H]1CSSC[C@H](NC(=O)[C@H](Cc3ccccc3)NC(=O)[C@H](C)NC(=O)[C@H](CC(N)=O)NC(=O)[C@H](Cc3ccccc3)NC(=O)[C@H](Cc3ccccc3)NC(=O)[C@H](CCCNC(=N)N)NC1=O)C(=O)N[C@@H](Cc1ccc(O)cc1)C(=O)N2 [AgRP, Agouti-related protein]",effect on firing activity,"PVN MC4R neurons [6]; AgRP, cells held around −50 mV",inhibiting their firing activity
same,membrane potential response,"PVN MC4R neurons [1]; 100 nM AgRP, bath application, current clamp, **p<0.01",hyperpolarized PVN MC4R neurons; also recorded: hyperpolarizing response
same,effect on K+ current of PVN MC4R neurons,PVN MC4R neurons [7],generates hyperpolarizing current by opening of inward rectifying K^+ channels; also recorded: increases the density of an inward rectifying K^+ current
same,reversal potential of AgRP-activated current,"PVN MC4R neurons [7]; AgRP 50 nM, 20 mM external K+",−46.7 +/− 3.0 mV
same,increase of membrane conductance,"PVN MC4R neurons [7]; AgRP 50 nM, 20 mM external K+, n=6",75%
same,duration of increase of Tl+ flux,"[3]; low dose AgRP 1 nM, data not shown",up to 24 h
same,β-arrestin recruitment,MC4R [8],did not appear to; also recorded: without any effect
same,coupling to Gαi,MC4R - Gαi,"did not appear to couple the MC4R to the cAMP inhibitory G protein, Gαi"
miniAgRP (AgRP 87-120) (from UniProt O00253 87-120) (peptide),"stimulation of Kir7.1 activity, potency",[9],1.7e-07
Nc1ncnc2c1ncn2C1CCCO1 (stereo not shown) [SQ22536],effect on α-MSH induced depolarization,"PVN MC4R neurons [1]; SQ22536 25 μM, adenylyl cyclase inhibition",fails to block depolarizing effects of α-MSH; also recorded: failed to block α-MSH induced depolarization
Cc1ccc(OCC(O)Cn2c(=N)n(Cc3ccccc3)c3ccccc32)cc1 (stereo not shown) [VU573],inhibition of depolarizing effect of α-MSH,"PVN MC4R neurons [1]; 15 μM VU573, 250 nM α-MSH",~ 80%
N#CC(=C(/N)Sc1ccccc1N)/C(C#N)=C(/N)Sc1ccccc1N [U0126],effect on α-MSH induced increase in firing frequency,"PVN MC4R neurons [6]; U0126 1 μM, whole cell",ineffective in blocking neuronal firing or depolarization; also recorded: fails to block α-MSH -induced increase in firing frequency
Nc1nc2c(ncn2[C@@H]2O[C@H](COP(=O)(O)OP(O)(O)=S)[C@@H](O)[C@H]2O)c(=O)[nH]1 [GDPβS],effect on α-MSH induced depolarization,"PVN MC4R neurons [1]; 5 mM GDPβS, intrapipette",fails to block the α-MSH – induced depolarization; also recorded: failed to block α-MSH induced depolarization of PVN MC4R neurons
same,effect on D1 (SKF83822) mediated depolarization,[10]; 5 mM GDPβS intrapipette,blocks the depolarization and firing activity induced by SKF83822; also recorded: blocked D1 mediated depolarization
O=C1OC2(c3ccccc31)c1ccc(O)c(O)c1Oc1c2ccc(O)c1O [gallein],effect on α-MSH induced firing or depolarization,"PVN MC4R neurons [1]; gallein 25 μM, Gβγ blocker",ineffective in blocking neuronal firing or depolarization; also recorded: fails to inhibit α-MSH induced depolarization
same,effect on DAMGO response,[2],blocks the effects of DAMGO
DAMGO,effect of DAMGO on membrane potential,[2],hyperpolarization
C=CCN1CCc2c(cc(O)c(O)c2Cl)C(c2cccc(C)c2)C1 (stereo not shown) [SKF83822],depolarization of PVN neurons by D1 agonist,[10],causes depolarization of PVN neurons; also recorded: depolarized PVN neurons
[Cl-].[Cs+] [CsCl],amplitude of α-MSH depolarization at higher concentration of salt,PVN MC4R neurons [1],increased amplitude
same,effect of BaCl2 or CsCl on α-MSH induced depolarization,PVN MC4R neurons [1]; current clamp,not blocked in higher concentrations; also recorded: persisted
same,sensitivity of Kir7.1 to external salt,[5],resistant
O=[N+]([O-])c1ccc(CN2CCOCCOCCN(Cc3ccc([N+](=O)[O-])cc3)CCOCC2)cc1 [VU590],effect of Kir blocker on α-MSH induced depolarization,"PVN MC4R neurons [1]; 250 nM α-MSH, blocker concentration not given",blocked
"SSRRCVRLHESCLGQQVPCCDPCATCYCRFFNAFCYCRKLGTAMNPCSRT (domain or fragment, ends and bridges not checked; cysteine pairing not given here) [wtAgRP (83-132)]","stimulation of Kir7.1 activity, potency",[9],3.6e-09
